As usually defined, the IC50 is the concentration that gives 50% inhibition. One may read the inhibition as the share of the control response that was lost under treatment.

Experiment [1] in a line: Antiproliferative activity against human HCC827 Gefitinib-resistant (GR) cells assessed as reduction in cell viability measured after 72 hrs by MTS assay.
The target in experiment [2] is T1, Ephrin type-B receptor 4 (Homo sapiens) (UniProt P54760).
T1 sequence (whole entry): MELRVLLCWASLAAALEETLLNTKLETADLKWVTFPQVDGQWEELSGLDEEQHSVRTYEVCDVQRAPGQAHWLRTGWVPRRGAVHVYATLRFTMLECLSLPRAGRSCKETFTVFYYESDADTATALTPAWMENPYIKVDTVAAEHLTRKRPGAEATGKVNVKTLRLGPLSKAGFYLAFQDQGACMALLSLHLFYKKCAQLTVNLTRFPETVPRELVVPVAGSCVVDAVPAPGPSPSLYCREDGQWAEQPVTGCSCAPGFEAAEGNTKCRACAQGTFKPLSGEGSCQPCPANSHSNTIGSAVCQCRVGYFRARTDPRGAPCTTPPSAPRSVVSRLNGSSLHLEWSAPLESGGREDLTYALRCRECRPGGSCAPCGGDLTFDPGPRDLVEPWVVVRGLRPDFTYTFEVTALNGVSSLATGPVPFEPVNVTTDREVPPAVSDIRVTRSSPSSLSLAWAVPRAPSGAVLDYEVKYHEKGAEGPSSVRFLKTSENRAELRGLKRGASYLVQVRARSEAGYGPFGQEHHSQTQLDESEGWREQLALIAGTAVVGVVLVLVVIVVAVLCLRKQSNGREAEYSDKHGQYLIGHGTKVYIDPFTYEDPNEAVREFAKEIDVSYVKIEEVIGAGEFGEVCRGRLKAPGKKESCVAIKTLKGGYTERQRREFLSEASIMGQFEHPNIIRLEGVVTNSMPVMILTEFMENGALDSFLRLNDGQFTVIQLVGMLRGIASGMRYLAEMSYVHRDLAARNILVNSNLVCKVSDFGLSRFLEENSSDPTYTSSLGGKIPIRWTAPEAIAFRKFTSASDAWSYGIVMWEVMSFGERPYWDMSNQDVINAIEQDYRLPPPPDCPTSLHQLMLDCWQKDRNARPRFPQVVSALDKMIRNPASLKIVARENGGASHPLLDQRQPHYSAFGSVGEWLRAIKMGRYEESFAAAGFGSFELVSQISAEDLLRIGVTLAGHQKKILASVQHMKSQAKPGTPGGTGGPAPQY
The experiment is described as follows: Inhibition of human N-terminal GST-fused EPHB4 cytoplasmic domain (577 to 987 (end)residues) expressed in baculovirus expression system at 20 uM measured after 1 hr in presence of peptide substrate and ATP by off-chip mobility shift assay relative to control. In short, it runs like this: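 Off-chip mobility shift assay. Product and substrate peptides were separated; activity was taken as P/(P+S). Complete reaction was set as 0% inhibition and enzyme-free background as 100%. Run in triplicate, mean ± SD.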

Experiment [3] is described as follows: Induction of apoptosis in human PC9-OR cells assessed as early apoptotic cells at 20 uM measured after 24 hrs by Annexin V-[…]propidium iodide staining based flow cytometry relative to control. In kind it is functional. In a few lines: (§1)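 Resistant cells were seeded at 500.000 per dish and treated the next day for 24 h at 20 μM. Cells were harvested, washed in PBS, and stained with annexin V-Alexa 488 and PI, then analysed by flow cytometry. Early apoptotic cells were scored as annexin+/PI−, late apoptotic/necrotic cells as annexin+/PI+.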

Experiment [4] can be described thus: Induction of apoptosis in human HCC827 Gefitinib-resistant (GR) cells assessed as late apoptotic/necrotic cells at 20 uM measured after 24 hrs by Annexin V-[…]propidium iodide staining based flow cytometry relative to control. The experiment is classed as functional, HCC827 Gefitinib-resistant (GR) cell. In a few lines:
as §1

`Cc1ccc(NC(=O)CN2C(=O)/C(=N\NC(=O)c3cc(Br)ccc3O)c3ccc(Cl)cc32)cc1`: the 50% inhibitory concentration (IC50) in experiment [1] stood at 5.16 µM. In addition, the inhibition in experiment [2] was 63%.
With `Cc1ccc(NC(=O)CN2C(=O)/C(=N\NC(=O)c3cc(Br)ccc3O)c3ccc(Br)cc32)cc1`, the Activity in experiment [3] amounted to 57.5%; in experiment [4], 90.8%. Besides, the half-inhibitory concentration (IC50) in experiment [1] was determined as 4.34 µM. For the same compound, in experiment [2], the inhibition worked out at 62.5%.
The corresponding values for `Cc1ccc(NC(=O)CN2C(=O)/C(=N\NC(=O)c3cc(Br)ccc3O)c3ccccc32)cc1` are 75.5%, 96.2%, 10.7 µM and 93.3%.
For the compound `O=C(CN1C(=O)/C(=N\NC(=O)c2cc(Br)ccc2O)c2c(Br)cccc21)Nc1ccc([N+](=O)[O-])cc1`, the IC50 in experiment [1] amounted to 3.52 µM. Also, the inhibition in experiment [2] was determined as 70.8%.

For the origin of these results see ChEMBL document CHEMBL6134769, “Discovery of N-substituted-2-oxoindolin benzoylhydrazines as c-MET/SMO modulators in EGFRi-resistant non-small cell lung cancer” (RSC Med Chem, 2025).
